Source: ChEMBL document CHEMBL1148001 (Bioorg Med Chem Lett, 2007)

Assays:
Dipeptidyl peptidase 8 = Dipeptidyl peptidase 8 (Homo sapiens, UniProt Q6V1X1); test: Inhibition of DPP8 activity
Dipeptidyl peptidase 9 = Dipeptidyl peptidase 9 (Homo sapiens, UniProt Q86TI2); test: Inhibition of DPP9 activity
[1] = Oral bioavailability in rat at 2 mg/kg; format: ADME, organism-based; conditions: in vivo
How it was run: (§1)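 Rats received the inhibitor at 1 mg/kg iv and 2 mg/kg po. Values reported are clearance (mL/min/kg), half-life (h), oral AUC normalized to dose (μM h kg mg⁻¹) and oral bioavailability F (%).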

[2] = Clearance in rat at 1 mg/kg, iv or 2 mg/kg, po; format: ADME, organism-based; conditions: in vivo; how it was run: as §1
[3] = Half life in rat at 1 mg/kg, iv or 2 mg/kg, po; format: ADME, organism-based; conditions: in vivo; how it was run: as §1

Dipeptidyl peptidase 9, sequence (Q86TI2 whole entry): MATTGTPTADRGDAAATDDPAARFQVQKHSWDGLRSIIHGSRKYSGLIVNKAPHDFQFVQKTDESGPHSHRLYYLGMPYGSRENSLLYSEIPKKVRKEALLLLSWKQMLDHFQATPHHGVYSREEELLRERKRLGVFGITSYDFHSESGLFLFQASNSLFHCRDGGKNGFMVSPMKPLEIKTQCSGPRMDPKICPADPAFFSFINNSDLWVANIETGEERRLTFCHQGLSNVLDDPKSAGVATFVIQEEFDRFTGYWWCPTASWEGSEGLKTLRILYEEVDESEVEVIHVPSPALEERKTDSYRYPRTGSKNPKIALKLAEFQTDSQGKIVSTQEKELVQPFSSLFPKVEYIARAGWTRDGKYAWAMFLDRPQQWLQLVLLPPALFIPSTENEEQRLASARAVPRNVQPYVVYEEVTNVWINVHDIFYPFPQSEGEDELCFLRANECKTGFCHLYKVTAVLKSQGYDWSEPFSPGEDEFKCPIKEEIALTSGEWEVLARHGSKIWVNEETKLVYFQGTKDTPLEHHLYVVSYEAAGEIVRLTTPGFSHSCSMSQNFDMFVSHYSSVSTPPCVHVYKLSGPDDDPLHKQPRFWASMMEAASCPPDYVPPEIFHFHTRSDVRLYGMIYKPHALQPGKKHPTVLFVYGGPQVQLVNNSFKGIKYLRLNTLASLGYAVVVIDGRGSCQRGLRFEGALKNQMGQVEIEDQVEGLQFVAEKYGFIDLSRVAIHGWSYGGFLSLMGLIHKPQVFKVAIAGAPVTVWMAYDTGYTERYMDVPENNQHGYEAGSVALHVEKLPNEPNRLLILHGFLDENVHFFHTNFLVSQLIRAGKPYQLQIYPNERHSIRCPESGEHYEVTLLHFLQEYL
Dipeptidyl peptidase 8, sequence (Q6V1X1 whole entry): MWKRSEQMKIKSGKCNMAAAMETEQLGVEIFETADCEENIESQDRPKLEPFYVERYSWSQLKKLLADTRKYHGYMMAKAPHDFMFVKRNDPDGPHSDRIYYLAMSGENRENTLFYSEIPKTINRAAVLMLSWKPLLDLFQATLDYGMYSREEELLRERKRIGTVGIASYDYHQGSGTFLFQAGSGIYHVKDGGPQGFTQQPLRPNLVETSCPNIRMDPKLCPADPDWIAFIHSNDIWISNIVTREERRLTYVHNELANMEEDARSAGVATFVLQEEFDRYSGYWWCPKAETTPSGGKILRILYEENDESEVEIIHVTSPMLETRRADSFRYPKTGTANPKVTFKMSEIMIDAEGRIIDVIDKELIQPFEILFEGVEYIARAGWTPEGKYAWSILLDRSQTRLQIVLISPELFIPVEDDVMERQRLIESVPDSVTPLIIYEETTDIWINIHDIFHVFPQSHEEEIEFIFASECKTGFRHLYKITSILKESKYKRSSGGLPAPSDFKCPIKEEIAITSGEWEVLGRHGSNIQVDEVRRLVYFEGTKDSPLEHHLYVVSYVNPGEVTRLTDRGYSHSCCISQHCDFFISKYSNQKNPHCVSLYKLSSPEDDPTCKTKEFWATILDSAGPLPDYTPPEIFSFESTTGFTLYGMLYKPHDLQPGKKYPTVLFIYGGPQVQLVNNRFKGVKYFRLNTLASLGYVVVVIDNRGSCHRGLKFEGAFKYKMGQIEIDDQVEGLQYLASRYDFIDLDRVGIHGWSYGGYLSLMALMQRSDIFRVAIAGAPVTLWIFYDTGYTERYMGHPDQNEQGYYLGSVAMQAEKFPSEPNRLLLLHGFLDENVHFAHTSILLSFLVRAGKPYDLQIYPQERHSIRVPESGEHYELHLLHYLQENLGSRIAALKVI

| SMILES | IC50 (Dipeptidyl peptidase 8) | IC50 (Dipeptidyl peptidase 9) | bioavailability [1] | clearance [2] | half-life [3] |
| --- | --- | --- | --- | --- | --- |
| N[C@@H](CC(=O)N1CCn2c(nnc2C(F)(F)F)C1)Cc1cccc(F)c1 | > 100 µM | > 100 µM | – | – | – |
| N[C@@H](CC(=O)N1CCn2c(nnc2-c2ccc(F)cc2)C1)Cc1cc(F)ccc1F | – | > 100 µM | – | – | – |
| N[C@@H](CC(=O)N1CCn2c(nnc2-c2ccncc2)C1)Cc1cc(F)ccc1F | – | 84 µM | – | – | – |
| N[C@@H](CC(=O)N1CCn2c(CO)nnc2C1)Cc1cc(F)ccc1F | > 100 µM | > 100 µM | – | – | – |
| CCc1nnc2n1CCN(C(=O)C[C@H](N)Cc1cc(F)c(F)cc1F)C2 | – | > 100 µM | 2% | 70 mL/min/kg | – |
| CCOC(=O)c1nnc2n1CCN(C(=O)C[C@H](N)Cc1cc(F)c(F)cc1F)C2 | 22 µM | – | – | – | – |
| CC(C)(C)NC(=O)c1nnc2n1CCN(C(=O)C[C@H](N)Cc1cc(F)c(F)cc1F)C2 | – | > 100 µM | – | – | – |
| N[C@@H](CC(=O)N1CCn2c(nnc2C(F)(F)F)C1)Cc1ccc(F)cc1 | – | > 100 µM | – | – | – |
| N[C@@H](CC(=O)N1CCn2c(nnc2C(F)(F)F)C1)Cc1cccc(C(F)(F)F)c1 | > 100 µM | > 100 µM | – | – | – |
| N[C@@H](CC(=O)N1CCn2c(nnc2C(F)(F)F)C1)Cc1cccc(Cl)c1 | > 100 µM | > 100 µM | – | – | – |
| N[C@@H](CC(=O)N1CCn2c(nnc2C(F)(F)F)C1)Cc1ccc(C(F)(F)F)cc1 | > 100 µM | > 100 µM | – | – | – |
| N[C@@H](CC(=O)N1CCn2c(nnc2C(F)(F)F)C1)Cc1ccc(Cl)c(Cl)c1 | > 100 µM | > 100 µM | – | – | – |
| N[C@@H](CC(=O)N1CCn2c(nnc2-c2ccc(F)cc2F)C1)Cc1cc(F)ccc1F | – | 58 µM | – | – | – |
| CCOC(=O)c1nnc2n1CCN(C(=O)C[C@H](N)Cc1cc(F)ccc1F)C2 | – | 78 µM | – | – | – |
| N[C@@H](CC(=O)N1CCn2c(nnc2C2CC2)C1)Cc1cc(F)c(F)cc1F | – | > 100 µM | 3% | 68 mL/min/kg | 1.8 h |
| N[C@@H](CC(=O)N1CCn2c(nnc2C(F)(F)F)C1)Cc1c(F)c(F)c(F)c(F)c1F | > 100 µM | > 100 µM | – | – | – |
| N[C@@H](CC(=O)N1CCn2c(nnc2C(F)(F)F)C1)Cc1ccccc1C(F)(F)F | > 100 µM | > 100 µM | – | – | – |

The remaining lines, values ahead:

| IC50 (Dipeptidyl peptidase 8) | IC50 (Dipeptidyl peptidase 9) | bioavailability [1] | clearance [2] | half-life [3] | SMILES |
| --- | --- | --- | --- | --- | --- |
| > 100 µM | > 100 µM | – | – | – | N[C@@H](CC(=O)N1CCn2c(nnc2C(F)(F)F)C1)Cc1cc(Cl)ccc1Cl |
| – | > 100 µM | 54% | 58 mL/min/kg | 2.1 h | N[C@@H](CC(=O)N1CCn2c(nnc2C(F)(F)F)C1)Cc1cc(F)c(Cl)cc1F |
| > 100 µM | > 100 µM | 47% | 78 mL/min/kg | 1.7 h | N[C@@H](CC(=O)N1CCn2c(nnc2C(F)(F)F)C1)Cc1cc(F)c(F)cc1Cl |
| – | – | 36% | 98 mL/min/kg | 2.6 h | N[C@@H](CC(=O)N1CCn2c(nnc2C(F)(F)F)C1)Cc1ccc(Cl)cc1Cl |
| > 100 µM | > 100 µM | – | – | – | N[C@@H](CC(=O)N1CCn2c(nnc2C(F)(F)F)C1)Cc1cc(F)cc(F)c1F |
| > 100 µM | > 100 µM | – | – | – | N[C@@H](CC(=O)N1CCn2c(nnc2C(F)(F)F)C1)Cc1ccccc1Cl |
| – | > 100 µM | – | – | – | N[C@@H](CC(=O)N1CCn2c(nnc2C(F)(F)F)C1)Cc1ccccc1F |
| – | > 100 µM | – | – | – | N[C@@H](CC(=O)N1CCn2c(nnc2C(F)(F)F)C1)Cc1ccc(F)cc1F |
| – | > 100 µM | 39% | 66 mL/min/kg | 1.3 h | N[C@@H](CC(=O)N1CCn2c(nnc2C(F)F)C1)Cc1cc(F)c(F)cc1F |
| > 100 µM | > 100 µM | – | – | – | N[C@@H](CC(=O)N1CCn2c(nnc2C(F)(F)F)C1)Cc1c(F)ccc(F)c1F |
| > 100 µM | > 100 µM | – | – | – | N[C@@H](CC(=O)N1CCn2c(nnc2C(F)(F)F)C1)Cc1c(F)cc(F)cc1F |
| > 100 µM | – | 43% | 99 mL/min/kg | 1.7 h | N[C@@H](CC(=O)N1CCn2c(nnc2C(F)(F)F)C1)Cc1cc(Cl)ccc1F |
| – | – | 76% | 60 mL/min/kg | – | N[C@@H](CC(=O)N1CCn2c(nnc2C(F)(F)F)C1)Cc1cc(F)c(F)cc1F [SITAGLIPTIN] |
